Published values pooled from the literature.
Protocols differ between the studies behind these lines.
Target: Tyrosine-protein kinase ZAP-70 (ZAP70, Homo sapiens, UniProt P43403)
Residues used in one study (P43403 1-619): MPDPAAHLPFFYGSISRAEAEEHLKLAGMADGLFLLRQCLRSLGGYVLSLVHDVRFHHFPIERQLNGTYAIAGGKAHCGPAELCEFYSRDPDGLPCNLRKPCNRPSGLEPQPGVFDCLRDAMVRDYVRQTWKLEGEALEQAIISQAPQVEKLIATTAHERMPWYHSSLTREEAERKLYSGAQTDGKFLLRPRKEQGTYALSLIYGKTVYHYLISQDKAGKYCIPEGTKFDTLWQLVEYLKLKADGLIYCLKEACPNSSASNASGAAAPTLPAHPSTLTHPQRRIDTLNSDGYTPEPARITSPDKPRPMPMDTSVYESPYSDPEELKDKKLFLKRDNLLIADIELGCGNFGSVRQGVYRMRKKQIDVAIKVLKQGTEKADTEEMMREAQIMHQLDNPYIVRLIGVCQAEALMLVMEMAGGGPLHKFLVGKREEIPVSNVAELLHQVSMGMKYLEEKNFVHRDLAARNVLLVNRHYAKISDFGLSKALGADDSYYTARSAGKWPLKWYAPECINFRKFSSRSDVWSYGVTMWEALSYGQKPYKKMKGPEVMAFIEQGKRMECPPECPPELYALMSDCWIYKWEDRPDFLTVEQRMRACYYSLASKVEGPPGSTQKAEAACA

With `CS(=O)(=O)N1CCCC(NC(=O)[C@H](CCC2CCCCC2)NC(=O)c2ccc(CNc3ncnc4c3nnn4-c3ccccc3)cc2)C1` (stereo partly drawn) the remaining binding was 100% (cell-free assay; competition with immobilised ligand; 0.1 µM).
`CCN(CC)c1ccc(C2=NNC(=O)CC2C)cc1[N+](=O)[O-]` (stereo not drawn) gave a remaining activity of 67% (enzyme activity; inhibitor; 10 µM).
`COc1ccc2c(c1)O[C@H](c1ccc(OC)c(OC)c1)C[C@@H]2NC(=O)C1(c2ccc3c(c2)OC(F)(F)O3)CC1` gave a remaining binding of 93% (cell-free assay; competition with immobilised ligand; 1 µM).
`CNC(=O)c1cc(Oc2ccc(NC(=O)Nc3ccc(Cl)c(C(F)(F)F)c3)cc2)ccn1` has an inhibition of -42% (enzyme activity; inhibitor; 10 µM).
The remaining signal of `Nc1nc(Nc2ccc(S(N)(=O)=O)cc2)nn1C(=O)c1c(F)cccc1F` is reported as 94.8% (cell-free assay; 0.5 µM).
The remaining binding of `Cc1noc([C@H]2C[C@@H](c3ccc(C(F)(F)F)cc3)CN(C(=O)N3CCS(=O)(=O)C3)C2)n1` is reported as 100% (cell-free assay; competition with immobilised ligand; 1 µM).
The inhibition of `CC/C(=N\NC(=O)NCc1cccc(O)c1)c1ccc(O)c(C)c1O` is reported as -2.1% (enzyme activity; inhibitor; 0.1 µM).
`FC(F)(F)Oc1cccc(-c2cnc3ccc(-c4ccncc4)nn23)c1` has an activity vs control of 104% (enzyme activity; inhibitor; radiometric; 5 µM).
`O=C1Nc2ccc(Cl)cc2C1=Cc1cc(Cl)c(O)c(Cl)c1` has a remaining signal of 95% (cell-free assay; 0.5 µM).
For `C[C@@H]1CN(c2cc(-c3n[nH]c4ccc(OC5(C)CC5)cc34)ncn2)C[C@H](C)O1`, the remaining binding was 83% (cell-free assay; competition with immobilised ligand; 0.1 µM).
For `CCN(CC)CCNC(=O)c1c(C)[nH]c(/C=C2\C(=O)Nc3ccc(F)cc32)c1C`, the remaining activity was 101% (enzyme activity; inhibitor; 0.1 µM).
The activity vs control of `Cc1cc(NC(=O)c2cccc3cc(-c4cccc5[nH]nc(N)c45)ccc23)ccc1F` is reported as 109% (enzyme activity; inhibitor; 0.1 µM).
For `CNCc1ccc(-c2cc(-c3nc(-c4ccc(S(=O)(=O)C(C)C)cc4)cnc3N)on2)cc1`, the inhibition was 0% (enzyme activity; inhibitor; 0.4 µM).
`Cc1sc(C(=O)NC2COC2)cc1-n1cc(NC(=O)Nc2c(F)cccc2Cl)cn1` has a remaining activity of 103% (enzyme activity; inhibitor; 10 µM).
`NS(=O)(=O)c1cc(NC(=O)Cc2ccccc2)ccc1Oc1cccc(Cl)c1` has a remaining binding of 87% (cell-free assay; competition with immobilised ligand; 1 µM).
The remaining signal of `O=C1NC(=O)c2cc(Nc3ccc(F)cc3)c(Nc3ccc(F)cc3)cc21` is reported as 78.8% (cell-free assay; 0.5 µM).
`CC(=O)N1CCC(c2ccc(C(=O)NC(=N)N)cc2C(F)(F)F)CC1` has a remaining binding of 100% (cell-free assay; competition with immobilised ligand; 1 µM).
`CCN(CC)CCNC(=O)c1c(C)[nH]c(/C=C2\C(=O)Nc3ccc(F)cc32)c1C` has an inhibition of 2% (enzyme activity; inhibitor; 0.3 µM).
For `Cc1[nH]c(/C=C2\C(=O)Nc3ccc(F)cc32)c(C)c1C(=O)N[C@H]1CCN(C(=O)N(C)C)C1`, the remaining activity was 105% (enzyme activity; inhibitor; 0.1 µM).
`Cc1ccc(C(=O)Nc2ccc(CN3CCN(C)CC3)c(C(F)(F)F)c2)cc1C#Cc1cnc2cccnn12` has a remaining activity of 99% (enzyme activity; inhibitor; 23.5 nM).
For `CC(C)(C)c1nc2c(s1)c1nc(N)ncc1c1ccc(NS(=O)(=O)c3c(F)cccc3F)c(F)c12`, the remaining activity was 95% (enzyme activity; inhibitor; radiometric; 1 µM).
For `COc1ccc(COc2ccc(Cc3cnc(N)nc3N)cc2OC)cc1`, the remaining signal was 94.3% (cell-free assay; 0.5 µM).
`O=C(CSc1nc2nccnc2c(=O)n1CCc1ccccc1)Nc1nccs1` has an inhibition of 14% (enzyme activity; inhibitor; 10 µM).
`O=C(N[C@H]1CCCCC/C=C\C2C[C@@]2(C(=O)O)NC(=O)[C@@H]2C[C@@H](Oc3ccncc3)CN2C1=O)OC1CCCC1` (stereo partly drawn) has a remaining binding of 96% (binding; competition with immobilised ligand; 1 µM).
For `CC(C)(O)[C@H]1CC[C@H](Nc2ccc3ncc(-c4cccc(C(F)(F)F)c4)n3n2)CC1`, the remaining activity was 93.4% (enzyme activity; inhibitor; 1 µM).
For `Cc1cnc(NC2CCOCC2)nc1-n1cnc(C(=O)NC(CN)c2cc(F)cc(Cl)c2)c1` (stereo not drawn), the remaining activity was 115% (enzyme activity; inhibitor; radiometric; 1 µM).
For `CCOc1cc(-c2nncn2C)ccc1Nc1ncc2cc(C)nc(NCC(C)(C)C)c2n1`, the inhibition was under 15% (enzyme activity; inhibitor; FRET; 1 µM).
`COc1cc(Nc2cnc(C#N)c(O[C@H](C)CN(C)C)n2)ncc1-c1cnn(C)c1` gave a remaining activity of 103% (enzyme activity; inhibitor; radiometric; 10 µM).
The remaining binding of `CCCOc1ccc([C@H]2[C@H](C(=O)O)[C@@H](c3ccc4c(c3)OCO4)CN2CC(=O)Nc2c(CC)cccc2CC)cc1` is reported as 50% (cell-free assay; competition with immobilised ligand; 1 µM).
For `COc1cc2ncnc(Nc3ccc(Oc4ccccc4)c(C)c3C)c2cc1OC`, the inhibition was -2% (enzyme activity; inhibitor; 1 µM).
